Test system: CXCR4
Assay: Ca2+ mobilization assay in SupT1 cells
Format: cell-based, human
Conditions: SupT1 cells expressing CXCR4, Fura-2, 500 ng/ml SDF-1α, without ALX40-4C
Outline: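 SupT1 cells were loaded with 2.5 μM Fura-2/AM for 1 h at 37°C in the dark, allowed to efflux 15 min in PBS, then resuspended at 2 × 10⁶ cells/ml in Dulbecco's PBS with calcium and magnesium. Test compound (10–50 μM) was added, and SDF-1α (500 ng/ml) followed ∼90 s later. The Ca²⁺ signal was read on a luminescence spectrometer.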

## SDF-1α: the chemokine stromal-derived factor (SDF)-1α (Peprotech)
  Ca2+ mobilization response to SDF-1α: normally respond to SDF-1α

Source: PMC2199097 (The Journal of Experimental Medicine, 1997)
